Laboratory results reported in ChEMBL document CHEMBL4350958, “Rational Design of Short Peptide Variants by Using Kunitzin-RE, an Amphibian-Derived Bioactivity Peptide, for Acquired Potent Broad-Spectrum Antimicrobial and Improved Therapeutic Potential of Commensalism Coinfection of Pathogens” (J Med Chem, 2019).

How the values were obtained:
[1] = Therapeutic index, ratio of MHC10 for hemolytic activity in human RBC to MIC95 against methicillin-resistant Staphylococcus aureus ATCC 43300; assay type: toxicity; conditions: human red blood cells (erythrocytes), read-out: TI
Procedure, shortened: (§1)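 Therapeutic index = MHC divided by MIC. MHC is the lowest concentration giving >10% lysis of human RBC (1 h, 37 °C, 1-128 µM, A576). MIC is 95% growth inhibition by broth microdilution: bacteria in MHB 24 h at 37 °C; Candida in MOPS-buffered RPMI 1640 at (0.5–1) × 10^3 CFU mL−1, 48 h at 28 °C.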

Staphylococcus aureus [2] = assay: Antibacterial activity against Staphylococcus aureus ATCC 29213 measured after 18 to 24 hrs in presence of KCl; assay type: functional
[3] = Therapeutic index, ratio of MHC10 for hemolytic activity in human RBC to MIC95 against Candida tropicalis cgmcc2.1975; assay type: toxicity; conditions: human red blood cells (erythrocytes), read-out: TI; procedure, shortened: as §1
Staphylococcus aureus [4] = assay: Bactericidal activity against methicillin-resistant Staphylococcus aureus ATCC 43300 incubated for 24 hrs followed by replating on agar plate and measured after overnight incubation; assay type: functional; conditions: ATCC 43300, 24 h, read-out: MBC>99.9
Procedure, shortened: (§2)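 After the 24 h, 37 °C MHB microdilution MIC assay, 50 μL from each well was plated on agar and incubated overnight. MBC taken as lowest peptide concentration killing >99.9% of cells. At least three independent experiments, each with three technical replicates.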

Escherichia coli [5] = assay: Bactericidal activity against Escherichia coli UB1005 incubated for 24 hrs followed by replating on agar plate and measured after overnight incubation; assay type: functional; conditions: UB1005, 24 h, read-out: MBC>99.9
Procedure, shortened: (§3)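 Mid-log bacteria diluted in MHB to (0.5–1) × 10^5 CFU/mL and mixed 1:1 with peptide serially diluted in 0.2% BSA. After 24 h at 37 °C, 50 μL of each mixture was plated on agar and incubated overnight. MBC taken as the lowest concentration killing >99.9% of cells. At least three independent experiments, each with three technical replicates.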

Staphylococcus aureus [6] = assay: Antibacterial activity against Staphylococcus aureus ATCC 29213 measured after 18 to 24 hrs in presence of NH4Cl; assay type: functional
Procedure, shortened: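 MIC broth microdilution (MHB, 0.2% BSA peptide diluent, A492, 95% inhibition) run in the presence of physiological salts at final concentrations of 6 μM NH4Cl or 8 μM ZnCl2. Three independent assays, each with three technical replicates.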

[7] = Antibacterial activity against Salmonella pullorum ATCC 7913 measured after 24 hrs; assay type: functional, Salmonella enterica subsp. enterica serovar Pullorum; conditions: Salmonella enterica, ATCC 7913, 24 h
Procedure, shortened: (§4)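 Broth microdilution adapted from NCCLS. Mid-log bacteria were diluted in MHB to a final (0.5–1) × 10^5 CFU mL−1. Peptides were serially diluted in 0.2% BSA and mixed with an equal volume of cells. After 24 h at 37 °C, MIC was read at A492 as the lowest concentration inhibiting 95% of growth. At least three independent experiments, each with three technical replicates.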

[8] = Therapeutic index, ratio of MHC10 for hemolytic activity in human RBC to MIC95 against Staphylococcus aureus ATCC 25923; assay type: toxicity; conditions: human red blood cells (erythrocytes), read-out: TI; procedure, shortened: as §1
[9] = Therapeutic index, ratio of MHC10 for hemolytic activity in human RBC to MIC95 against Escherichia coli ATCC 25922; assay type: toxicity; conditions: human red blood cells (erythrocytes), pooled result: one value given for 9 cell lines, strains, targets or settings, read-out: TI; procedure, shortened: as §1
Escherichia coli [10] = assay: Antibacterial activity against Escherichia coli ATCC 25922 measured after 18 to 24 hrs in presence of MgCl2; assay type: functional
[11] = system: Staphylococcus epidermidis; assay: Antibacterial activity against Staphylococcus epidermidis ATCC 12228 measured after 24 hrs; assay type: functional; conditions: ATCC 12228, 24 h; procedure, shortened: as §4
[12] = Conformational stability in 50% trifluoro-ethyl alcohol assessed as alpha-helical structural propensity by measuring absorption spectra at minimum dichroic band at 35 uM by CD spectra analysis; assay type: physicochemical
Procedure, shortened: (§5)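 CD spectra from 190 to 250 nm of peptide at 35 μM in 10 mM PBS, 30 mM SDS micelles or 50% TFE, recorded in a 1.0-mm quartz cell. Ellipticity was converted to mean residue ellipticity. Three independent scans, each averaged over more than 3 runs.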

[13] = Therapeutic index, ratio of MHC10 for hemolytic activity in human RBC to MIC95 against Candida parapsilosis cgmcc2.3989; assay type: toxicity; conditions: human red blood cells (erythrocytes), read-out: TI; procedure, shortened: as §1
Candida albicans [14] = assay: Antifungal activity against Candida albicans cgmcc2.2086 measured after 48 hrs in presence of MgCl by broth microdilution method; assay type: functional; conditions: cgmcc2.2086, 48 h
[15] = Therapeutic index, ratio of MHC10 for hemolytic activity in human RBC to MIC95 against Candida albicans cgmcc2.2086; assay type: toxicity; conditions: human red blood cells (erythrocytes), read-out: TI; procedure, shortened: as §1
Escherichia coli [16] = assay: Antibacterial activity against Escherichia coli ATCC 25922 measured after 18 to 24 hrs in presence of CaCl2; assay type: functional
Staphylococcus aureus [17] = assay: Antibacterial activity against Staphylococcus aureus ATCC 29213 measured after 18 to 24 hrs in presence of MgCl2; assay type: functional
Escherichia coli [18] = assay: Antibacterial activity against Escherichia coli ATCC 25922 measured after 18 to 24 hrs in presence of ZnCl2; assay type: functional
[19] = Cytotoxicity against mouse RAW264.7 cells assessed as cell viability at 2 to 64 uM measured after 18 to 24 hrs by MTT assay relative to control; assay type: cell-based; conditions: RAW264.7 cells, read-out: Activity
Procedure, shortened: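 MTT assay: RAW264.7 cells seeded at 1.0–2.0×10^4 per well and exposed to peptide (2–64 µM) for 18–24 h at 37 °C in 5% CO2. MTT (0.5 mg/mL) added for 4 h, formazan dissolved in DMSO, read at 570 nm. At least three independent experiments with triplicate wells.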

[20] = Conformational stability in pH 7.4 sodium phosphate buffer assessed as absorption spectra at minimum dichroic band at 35 uM by CD spectra analysis; assay type: physicochemical; conditions: pH 7.4, 35 µM; procedure, shortened: as §5
Pseudomonas aeruginosa = assay: Antibacterial activity against Pseudomonas aeruginosa ATCC 27853 measured after 24 hrs; assay type: functional; conditions: ATCC 27853, 24 h; procedure, shortened: as §4
Staphylococcus aureus [21] = assay: Bactericidal activity against Staphylococcus aureus ATCC 29213 incubated for 24 hrs followed by replating on agar plate and measured after overnight incubation; assay type: functional; conditions: ATCC 29213, 24 h, read-out: MBC>99.9; procedure, shortened: as §2
Escherichia coli [22] = assay: Antibacterial activity against Escherichia coli ATCC 25922 measured after 24 hrs; assay type: functional; conditions: ATCC 25922, 24 h; procedure, shortened: as §4
Escherichia coli [23] = assay: Bactericidal activity against Escherichia coli K88 incubated for 24 hrs followed by replating on agar plate and measured after overnight incubation; assay type: functional; conditions: K88, 24 h, read-out: MBC>99.9; procedure, shortened: as §3
Candida albicans [24] = assay: Antifungal activity against Candida albicans cgmcc2.2086 measured after 48 hrs in presence of KCl by broth microdilution method; assay type: functional; conditions: cgmcc2.2086, 48 h
Salmonella typhimurium = assay: Bactericidal activity against Salmonella typhimurium ATCC 14028 incubated for 24 hrs followed by replating on agar plate and measured after overnight incubation; assay type: functional, Salmonella enterica subsp. enterica serovar Typhimurium; conditions: Salmonella enterica, ATCC 14028, 24 h; read-out: MBC>99.9; procedure, shortened: as §3
Escherichia coli [25] = assay: Antibacterial activity against Escherichia coli K88 measured after 24 hrs; assay type: functional; conditions: K88, 24 h; procedure, shortened: as §4

With H-AARIILRTRFR-NH2 the selectivity ratio [1] was 16, the MIC95 (Staphylococcus aureus [2]) was 32 µM and the selectivity ratio [3] was 4. For the same substance, the MBC (Staphylococcus aureus [4]) was 32 µM, the MBC (Escherichia coli [5]) was 8 µM and the MIC95 (Staphylococcus aureus [6]) was 16 µM. For the same substance, the MIC95 [7] was 8 µM, the selectivity ratio [8] was 16 and the selectivity ratio [9] was 27.4. The MIC95 (Escherichia coli [10]) was 128 µM, the MIC95 [11] was 16 µM and the Activity [12] was 208 to 222 nm. For the same substance, the selectivity ratio [13] was 4, the MIC95 (Candida albicans [14]) was > 128 µM and the selectivity ratio [15] was 4. For the same substance, the MIC95 (Escherichia coli [16]) was > 128 µM, the MIC95 (Staphylococcus aureus [17]) was 32 µM and the MIC95 (Escherichia coli [18]) was 8 µM. The viability at up to 64 µM [19] was 90 to 100%, the “Wavelength of minimum CD band” value [20] was 200 nm and the MIC95 (Pseudomonas aeruginosa) was > 128 µM. It also gave an MBC (Staphylococcus aureus [21]) of 32 µM, an MIC95 (Escherichia coli [22]) of 8 µM and an MBC (Escherichia coli [23]) of 8 µM. The MIC95 (Candida albicans [24]) was > 128 µM, the MBC (Salmonella typhimurium) was 32 µM and the MIC95 (Escherichia coli [25]) was 4 µM.
In the case of H-AARIILRNRFR-NH2, the selectivity ratio [1] is reported as 2, the MIC95 (Staphylococcus aureus [2]) is reported as > 128 µM and the selectivity ratio [3] is reported as 2. The MBC (Escherichia coli [5]) was 32 µM, the MIC95 (Staphylococcus aureus [6]) was > 128 µM and the MIC95 [7] was 16 µM. It also gave a selectivity ratio [8] of 2, a selectivity ratio [9] of 9.33 and an MIC95 (Escherichia coli [10]) of 128 µM. For the same substance, the MIC95 [11] was > 128 µM, the Activity [12] was 208 to 222 nm and the selectivity ratio [13] was 2. For the same substance, the MIC95 (Candida albicans [14]) was > 128 µM, the selectivity ratio [15] was 2 and the MIC95 (Escherichia coli [16]) was > 128 µM. The MIC95 (Staphylococcus aureus [17]) was > 128 µM, the MIC95 (Escherichia coli [18]) was 32 µM and the viability at up to 64 µM [19] was 90 to 100%. For the same substance, the “Wavelength of minimum CD band” value [20] was 200 nm, the MIC95 (Pseudomonas aeruginosa) was > 128 µM and the MIC95 (Escherichia coli [22]) was 32 µM. For the same substance, the MBC (Escherichia coli [23]) was 64 µM, the MIC95 (Candida albicans [24]) was > 128 µM and the MBC (Salmonella typhimurium) was 64 µM. For the same substance, the MIC95 (Escherichia coli [25]) was 32 µM.
H-AARIILRRRFR-NH2 gave a selectivity ratio [1] of 13.4, an MIC95 (Staphylococcus aureus [2]) of 32 µM and a selectivity ratio [3] of 3.17. The MBC (Staphylococcus aureus [4]) was 64 µM, the MBC (Escherichia coli [5]) was 64 µM and the MIC95 (Staphylococcus aureus [6]) was 16 µM. The MIC95 [7] was 16 µM, the selectivity ratio [8] was 13.4 and the selectivity ratio [9] was 14.8. For the same substance, the MIC95 (Escherichia coli [10]) was 64 µM, the MIC95 [11] was 16 µM and the Activity [12] was 208 to 222 nm. For the same substance, the selectivity ratio [13] was 3.17, the MIC95 (Candida albicans [14]) was > 128 µM and the selectivity ratio [15] was 3.17. For the same substance, the MIC95 (Escherichia coli [16]) was 128 µM, the MIC95 (Staphylococcus aureus [17]) was 32 µM and the MIC95 (Escherichia coli [18]) was 8 µM. The viability at up to 64 µM [19] was 90 to 100%, the “Wavelength of minimum CD band” value [20] was 200 nm and the MIC95 (Pseudomonas aeruginosa) was > 128 µM. For the same substance, the MBC (Staphylococcus aureus [21]) was 32 µM, the MIC95 (Escherichia coli [22]) was 8 µM and the MBC (Escherichia coli [23]) was 32 µM. For the same substance, the MIC95 (Candida albicans [24]) was 128 µM, the MBC (Salmonella typhimurium) was 64 µM and the MIC95 (Escherichia coli [25]) was 16 µM.
With H-AARIILRPRFR-NH2 the selectivity ratio [1] was 2, the MIC95 (Staphylococcus aureus [2]) was > 128 µM and the selectivity ratio [3] was 2. For the same substance, the MBC (Escherichia coli [5]) was 16 µM, the MIC95 (Staphylococcus aureus [6]) was > 128 µM and the MIC95 [7] was 16 µM. For the same substance, the selectivity ratio [8] was 2, the selectivity ratio [9] was 16 and the MIC95 (Escherichia coli [10]) was 64 µM. The MIC95 [11] was > 128 µM, the Stability [12] was “Unstable” and the selectivity ratio [13] was 2. For the same substance, the MIC95 (Candida albicans [14]) was > 128 µM, the selectivity ratio [15] was 2 and the MIC95 (Escherichia coli [16]) was 128 µM. For the same substance, the MIC95 (Staphylococcus aureus [17]) was > 128 µM, the MIC95 (Escherichia coli [18]) was 32 µM and the viability at up to 64 µM [19] was 90 to 100%. The “Wavelength of minimum CD band” value [20] was 200 nm, the MIC95 (Pseudomonas aeruginosa) was > 128 µM and the MIC95 (Escherichia coli [22]) was 16 µM. The MBC (Escherichia coli [23]) was 32 µM, the MIC95 (Candida albicans [24]) was > 128 µM and the MBC (Salmonella typhimurium) was 32 µM. It also gave an MIC95 (Escherichia coli [25]) of 16 µM.
